KCNK3 inh – human KCNK3 channel inhibition, primary screen. B-score at 10 µM. AID 602410. CHO-KCNK3 thallium flux, FluxOR fluorescence; stronger effect = lower value. O14649. 340,000 tested, 0.84% active;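 active means B-score under library mean minus 4 SD, starting fluorescence ratio at most library mean plus 5 SD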;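 further: more negative B-score means stronger inhibition of thallium flux through KCNK3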
KCNQ1 inh – blocks the human KCNQ1 potassium channel; P51787; CHO-K1 KCNQ1, FluxOR thallium flux fluorescence; stronger effect = higher value; B-score at 10 µM; 310,000 tested, 1.3% active;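 active means compounds whose thallium flux B-score, printed positive for inhibition, exceeds three library SD while starting fluorescence stays within three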;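 further: channel opened by potassium depolarization with thallium stimulus after 20 min compound exposure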
Target sequence (P51787 whole entry, looked up): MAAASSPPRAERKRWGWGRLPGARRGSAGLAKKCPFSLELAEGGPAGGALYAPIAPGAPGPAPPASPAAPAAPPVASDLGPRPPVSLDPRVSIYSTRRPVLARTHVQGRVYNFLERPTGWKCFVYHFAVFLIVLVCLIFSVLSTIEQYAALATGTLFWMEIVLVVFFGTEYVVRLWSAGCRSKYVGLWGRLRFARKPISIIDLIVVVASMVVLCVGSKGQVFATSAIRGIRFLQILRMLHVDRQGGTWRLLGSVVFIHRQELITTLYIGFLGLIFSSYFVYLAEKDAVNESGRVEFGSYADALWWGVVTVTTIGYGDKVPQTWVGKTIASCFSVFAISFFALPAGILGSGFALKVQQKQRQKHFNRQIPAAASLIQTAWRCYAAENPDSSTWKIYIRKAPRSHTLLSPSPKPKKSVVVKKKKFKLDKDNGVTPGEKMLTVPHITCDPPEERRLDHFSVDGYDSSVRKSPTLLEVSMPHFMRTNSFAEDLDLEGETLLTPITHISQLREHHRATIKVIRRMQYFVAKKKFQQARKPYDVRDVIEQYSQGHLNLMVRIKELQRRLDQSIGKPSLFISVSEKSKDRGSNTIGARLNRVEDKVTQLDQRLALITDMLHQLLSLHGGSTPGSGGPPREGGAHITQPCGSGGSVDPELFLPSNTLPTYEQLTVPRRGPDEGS
KCNK9 inh – blocks the human KCNK9 two-pore domain potassium channel; 310,000 tested, 1.2% active; Q9NPC2; B-score at 10 µM; HEK293 KCNK9, FluxOR thallium flux fluorescence; stronger effect = lower value;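 active means ratio B-score over 3 SD below the library mean, with starting fluorescence within 5 SD of its mean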;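 further: negative B-score means less thallium flux so channel inhibition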
hERG protect – hERG (human) protection from proarrhythmic block | CHO-hERG, FluxOR thallium flux, dofetilide IC70 present | activation (rescue from dofetilide block), less the hit threshold, % at 10 µM | 310,000 tested, 0.51% active | Q12809;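 active means activation above the mean of controls blocked by dofetilide plus 5 SD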;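 further: thallium influx through hERG after potassium depolarization seen as dye fluorescence rise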
KCNQ1 pot – potentiators or activators of human KCNQ1 potassium channel; B-score at 10 µM; 310,000 tested, 0.35% active; CHO-K1 KCNQ1, thallium flux FluxOR fluorescence; stronger effect = higher value; AID 2648;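 active means fluorescence ratio B-score, a plate-corrected score, at least three library SD, with initial intensity B-score within 5 SD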
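Schedule – 37 °C overnight plating, 90-min dark dye load, 20-min compound pretreatment · System – stable KCNQ1 CHO-K1 line · Probe or stimulus – thallium- and potassium-containing depolarizing buffer · Measured by – kinetic FluxOR fluorescence, 10 s baseline plus 110 s post-stimulus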
Kir21 block – inhibitors of mouse Kir2.1 inward-rectifier potassium channel | HEK293-Kir2.1, FluxOR thallium flux fluorescence; stronger effect = lower value | 310,000 tested, 0.85% active | P35561 | AID 1672 | B-score at 10 µM;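 active means fluorescence ratio B-score at or below minus 3 SD of library scores, with starting-brightness B-score within 2 SD, cut at about -4.2 in these data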;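 further: channel flux triggered by added potassium and thallium sulfate stimulus; B-score of peak minus minimum fluorescence over baseline after thallium stimulus; more negative B-score means stronger Kir2.1 block with less thallium influx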
KCNK3 inh conf – confirmation of human KCNK3 two-pore domain potassium channel inhibitors | AID 651638 | CHO-KCNK3 thallium flux, FluxOR fluorescence; 0% buffer, 100% carvedilol maximal block | ratio percent of control, % at 10 µM | 2,400 tested, 99% active | shares compounds with KCNK3 inh;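 active means ratio percent of control, averaged over triplicates, above buffer control mean plus 5 SD, cut at about 64% in these data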;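 further: ratio is the fluorescence rise from min to max over baseline after thallium stimulus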
KCNK3 noninduced – KCNK3 inhibitor counter-screen hit in non-induced cells; shares compounds with KCNK3 inh; non-induced KCNK3 parental cells, FluxOR thallium flux; stronger effect = lower value; thallium flux ratio (lower = more inhibition) at 10 µM; 2,400 tested, 40% active; AID 651747;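 active means thallium flux ratio, averaged over three wells, more than 5 SD below the buffer control mean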;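 further: host cells are CHO cells without KCNK3 induction; ratio is peak minus trough fluorescence over baseline then normalized to buffer controls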
Active calls of the source: *. Shown are actives, neighbours in structure and some others; about 3.8% of the full set was active somewhere.

What do the screens show for `COc1cc(/C=C2\C(=O)ON=C2c2ccccc2)cc(Cl)c1O`?
KCNK3 inh: -8.9*; KCNQ1 inh: inactive; KCNK9 inh: inactive; hERG protect: -43; KCNQ1 pot: inactive; Kir21 block: -10*; KCNK3 inh conf: 115*; KCNK3 noninduced: 0.14*

How did O=C(CSc1nc2ccccc2c(=O)n1CC1CCCO1)Nc1ccccc1Cl (stereo not drawn) do in these assays?
KCNK3 inh: -12*; KCNQ1 inh: inactive; KCNK9 inh: -7.6*; hERG protect: -6; KCNQ1 pot: inactive; Kir21 block: -0.56; KCNK3 inh conf: 104*; KCNK3 noninduced: inactive

What do the screens show for `COCCn1c(N)c(Sc2ccc(C)cc2)c(=O)[nH]c1=O`?
KCNK3 inh: inactive; KCNQ1 inh: inactive; KCNK9 inh: inactive; hERG protect: 0; KCNQ1 pot: inactive; Kir21 block: 0.64

How did CC(C)c1ccc(C(C)NCCS(=O)(=O)c2ccc(Br)cc2)cc1 (stereo not drawn) do in these assays?
KCNK3 inh: -8.9*; KCNQ1 inh: inactive; KCNK9 inh: inactive; hERG protect: -14; KCNQ1 pot: inactive; Kir21 block: -4.7*; KCNK3 inh conf: 69*; KCNK3 noninduced: 0.14*

Results for COC1(OC)C(/C=C/c2ccc(C)cc2)C(C#N)(C#N)C1(OC)OC (stereo not drawn) ?
KCNK3 inh: -10*; KCNQ1 inh: inactive; KCNK9 inh: inactive; hERG protect: -15; KCNQ1 pot: inactive; Kir21 block: 0.06; KCNK3 inh conf: 133*; KCNK3 noninduced: 0.14*

Results for COc1cc(CNC2CCCCCC2)cc(OC)c1O ?
KCNK3 inh: inactive; KCNQ1 inh: inactive; KCNK9 inh: inactive; hERG protect: 2; KCNQ1 pot: inactive; Kir21 block: -0.28

Results for CCc1cccc(C)c1NC(=O)COC(=O)CSCc1ccccc1 ?
KCNK3 inh: inactive

How did COc1cc(NC(=O)CSCC(=O)Nc2cccc(C(F)(F)F)c2)c(Cl)cc1Cl do in these assays?
KCNK3 inh: -11*; KCNQ1 inh: 7*; KCNK9 inh: inactive; hERG protect: -12; KCNQ1 pot: inactive; Kir21 block: -1.6; KCNK3 inh conf: 115*; KCNK3 noninduced: inactive

What do the screens show for `CCc1ccc(NC(=O)c2sc3nc(C)nc(N4CCN(c5ccccn5)CC4)c3c2C)cc1`?
KCNK3 inh: -12*; KCNQ1 inh: 6*; KCNK9 inh: inactive; hERG protect: -15; KCNQ1 pot: inactive; Kir21 block: -0.08; KCNK3 inh conf: 139*; KCNK3 noninduced: 0.11*

Results for Cc1csc(SCC(=O)c2cc(C)n(Cc3cccs3)c2C)n1 ?
KCNK3 inh: -9.5*; KCNQ1 inh: inactive; KCNK9 inh: inactive; hERG protect: -7; KCNQ1 pot: inactive; Kir21 block: -0.93; KCNK3 inh conf: 133*; KCNK3 noninduced: 0.14*

How did COc1cc(/C=C2\SC(c3ccc(C)cc3)=NC2=O)ccc1O do in these assays?
KCNK3 inh: -9.4*; KCNQ1 inh: inactive; KCNK9 inh: inactive; hERG protect: -4; KCNQ1 pot: inactive; Kir21 block: -0.1; KCNK3 inh conf: 142*; KCNK3 noninduced: 0.099*

What do the screens show for `Cc1ccccc1CC(=O)c1ccc(O)c(C)c1O`?
KCNK3 inh: -13*; KCNQ1 inh: inactive; KCNK9 inh: inactive; hERG protect: -12; KCNQ1 pot: inactive; Kir21 block: -0.64; KCNK3 inh conf: 115*; KCNK3 noninduced: 0.15*

Results for O=C(N/N=C/c1c[nH]c2ccc(Br)cc12)c1ccn(Cc2ccc(Cl)cc2Cl)n1 ?
KCNK3 inh: -9.8*; KCNQ1 inh: inactive; KCNK9 inh: -7.2*; hERG protect: -12; KCNQ1 pot: inactive; Kir21 block: 0.57; KCNK3 inh conf: 79*; KCNK3 noninduced: inactive

How did CCOc1ccc(C(=O)n2cc(C(=O)OC)c3ccccc32)cc1 do in these assays?
KCNK3 inh: -10*; KCNQ1 inh: inactive; KCNK9 inh: inactive; hERG protect: -3; KCNQ1 pot: inactive; Kir21 block: -0.83; KCNK3 inh conf: 116*; KCNK3 noninduced: 0.15*

How did O=c1[nH]c2ccc(NCc3ccccc3OCc3ccc(Cl)cc3)cc2[nH]1 do in these assays?
KCNK3 inh: inactive; KCNQ1 inh: inactive; KCNK9 inh: inactive; hERG protect: -1; KCNQ1 pot: inactive; Kir21 block: 0.06

What do the screens show for `O=S(=O)(c1cc(Br)ccc1Br)N1CCCCCC1`?
KCNK3 inh: -11*; KCNQ1 inh: inactive; KCNK9 inh: inactive; hERG protect: -4; KCNQ1 pot: inactive; Kir21 block: -0.45; KCNK3 inh conf: 129*; KCNK3 noninduced: 0.14*

Results for COc1ccc(N(C)C(=O)c2cn(C)c(=O)c3cc(OC)c(OC)cc23)cc1 ?
KCNK3 inh: inactive; KCNQ1 inh: inactive; KCNK9 inh: inactive; hERG protect: -7; KCNQ1 pot: inactive; Kir21 block: -1.4

How did O=C1C2CCCCC2C(=O)N1Cc1ccccc1 (stereo not drawn) do in these assays?
KCNK3 inh: inactive; KCNQ1 inh: inactive; KCNK9 inh: inactive; hERG protect: -4; KCNQ1 pot: inactive; Kir21 block: 0.6

How did O=C(CCSc1nc(-c2ccco2)cc(C(F)(F)F)n1)N1CCN(c2ccccn2)CC1 do in these assays?
KCNK3 inh: inactive; KCNQ1 inh: inactive; KCNK9 inh: inactive; hERG protect: -8; KCNQ1 pot: inactive; Kir21 block: 1.5

What do the screens show for `CCOc1nc(SCCOc2ccccc2)nc(N(C)C)n1`?
KCNK3 inh: -9.6*; KCNQ1 inh: inactive; KCNK9 inh: inactive; hERG protect: -4; KCNQ1 pot: inactive; Kir21 block: 1.5; KCNK3 inh conf: 98*; KCNK3 noninduced: inactive

How did CC(C)n1nnc(-c2ccc(OCc3ccccc3F)cc2)n1 do in these assays?
KCNK3 inh: -9.1*; KCNQ1 inh: inactive; KCNK9 inh: -7.9*; hERG protect: -7; KCNQ1 pot: inactive; Kir21 block: 0.15; KCNK3 inh conf: 99*; KCNK3 noninduced: inactive

Results for COc1cc(/C=N/NC(=O)c2nnn(-c3nonc3N)c2C(C)C)ccc1OCc1ccc(F)cc1 ?
KCNK3 inh: inactive; KCNQ1 inh: inactive; KCNK9 inh: inactive; hERG protect: -6; KCNQ1 pot: inactive; Kir21 block: 0.11

What do the screens show for `O=C(c1c[nH]c(C(=O)C(Cl)(Cl)Cl)c1)c1ccc(F)cc1Cl`?
KCNK3 inh: -11*; KCNQ1 inh: inactive; KCNK9 inh: inactive; hERG protect: -15; KCNQ1 pot: 8*; Kir21 block: 0.14; KCNK3 inh conf: 88*; KCNK3 noninduced: inactive
